Measurements reported in ChEMBL document CHEMBL3271979, “Inhibition of solid tumors by nitrosoureas. 1. Lewis lung carcinoma” (1977).
The source made the active and inactive calls. The calls are words filed in the database; no cut-off is given here.

Columns and labels:
[1] = test system: Mus musculus; assay: Antitumor activity against mouse advanced Lewis lung carcinoma allografted in ip dosed BDF1 mouse assessed as disease cure administered as single dose on day 6 or 7 post-tumor implantation; format: functional, organism-based
Summary of the method: (§1)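 BDF1 mice (C57Blk/6 × DBA/2) implanted sc by trocar with Lewis lung tumor fragments of about 40 mg, taken only from bacteriologically sterile donor tumors. Mice bearing tumors of about 400 mg (day 6-7) were selected. Each received a single ip dose on day 7, at or below the LD10 in normal mice. Groups were of 10 mice. Tumor weight was taken from calipers as w = ab²/2, measured at least twice weekly. Matched non-tumor mice served as toxicity controls.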

[2] = Antitumor activity against mouse early Lewis lung carcinoma allografted in BDF1 mouse assessed as time delay in tumor growth at 60 mg/kg, ip administered as single dose on 1 or 2 days post-tumor implantation; format: functional; conditions: route intraperitoneal
Summary of the method: (§2)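 BDF1 mice (C57Blk/6 × DBA/2) implanted sc by trocar with ~40 mg Lewis lung tumor fragments from bacteriologically sterile donors. A single ip dose was given on day 1 or 2, as a solution or suspension in water or saline with suspending agent, at ≤0.5 ml. Tumors were measured by caliper at least twice weekly, with weight = ab²/2. Delay was taken as the days for the tumor to reach 1 g.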

[3] = Antitumor activity against mouse early Lewis lung carcinoma allografted in BDF1 mouse assessed as time delay in tumor growth at 40 mg/kg, ip administered as single dose on 1 or 2 days post-tumor implantation; format: functional; conditions: route intraperitoneal; summary of the method: as §2
[4] = Antitumor activity against mouse advanced Lewis lung carcinoma allografted in BDF1 mouse assessed as increase in host life span at 37 mg/kg, ip administered as single dose on 7th day post-tumor implantation; format: functional; conditions: route intraperitoneal
Summary of the method: (§3)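 BDF1 mice (C57Blk/6 × DBA/2) implanted sc by trocar with about 40 mg Lewis lung tumor fragments from bacteriologically sterile donors. Advanced-disease groups held tumors of about 400 mg by day 6-7, sized by caliper (w = ab²/2). Single ip injection on day 7, in water or saline vehicle, at or below the LD10 in normal mice. Tumors measured at least twice weekly.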

[5] = Antitumor activity against mouse advanced Lewis lung carcinoma allografted in BDF1 mouse assessed as increase in host life span at 25 mg/kg, ip administered as single dose on 7th day post-tumor implantation; format: functional; conditions: route intraperitoneal; summary of the method: as §3
[6] = test system: Mus musculus; assay: Antitumor activity against mouse advanced Lewis lung carcinoma allografted in BDF1 mouse assessed as disease cure at 25 mg/kg, ip administered as single dose on 7th day post-tumor implantation measured for 80 days post-drug treatment; format: functional, organism-based; design: dose 25 mg/kg; summary of the method: as §1
[7] = Antitumor activity against mouse early Lewis lung carcinoma allografted in BDF1 mouse assessed as time delay in tumor growth at 26 mg/kg, ip administered as single dose on 1 or 2 days post-tumor implantation; format: functional; conditions: route intraperitoneal; summary of the method: as §2
[8] = test system: Mus musculus; assay: Antitumor activity against mouse advanced Lewis lung carcinoma allografted in BDF1 mouse assessed as complete regression of established tumor at 25 mg/kg, ip administered as single dose on 7th day post-tumor implantation; format: functional, organism-based; design: dose 25 mg/kg; summary of the method: as §1
[9] = test system: Mus musculus; assay: Antitumor activity against mouse advanced Lewis lung carcinoma allografted in ip dosed BDF1 mouse assessed as complete regression of established tumor administered as single dose on day 6 or 7 post-tumor implantation; format: functional, organism-based; summary of the method: as §1
[10] = test system: Mus musculus; assay: Antitumor activity against mouse advanced Lewis lung carcinoma allografted in BDF1 mouse assessed as complete regression of established tumor at 16 mg/kg, ip administered as single dose on 7th day post-tumor implantation; format: functional, organism-based; design: dose 16 mg/kg; summary of the method: as §1
[11] = Antitumor activity against mouse early Lewis lung carcinoma allografted in BDF1 mouse assessed as increase in host life span at 40 mg/kg, ip administered as single dose on 1 or 2 days post-tumor implantation; format: functional; conditions: route intraperitoneal
Summary of the method: (§4)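 BDF1 mice (C57Blk/6 × DBA/2) implanted sc by trocar with ~40 mg Lewis lung tumor fragments from bacteriologically sterile donor tumors. Single ip dose on day 1 or 2, as a solution or suspension in water (CMC or gum acacia) or saline (HPC or Tween 80). Read-out is […]. Same-dose toxicity controls were run in nontumor-bearing mice.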

[12] = Antitumor activity against mouse early Lewis lung carcinoma allografted in BDF1 mouse assessed as increase in host life span at 26 mg/kg, ip administered as single dose on 1 or 2 days post-tumor implantation; format: functional; conditions: route intraperitoneal; summary of the method: as §4
[13] = test system: Mus musculus; assay: Antitumor activity against mouse advanced Lewis lung carcinoma allografted in BDF1 mouse assessed as disease cure at 16 mg/kg, ip administered as single dose on 7th day post-tumor implantation measured for 80 days post-drug treatment; format: functional, organism-based; design: dose 16 mg/kg; summary of the method: as §1
[14] = Antitumor activity against mouse early Lewis lung carcinoma allografted in BDF1 mouse assessed as increase in host life span at 60 mg/kg, ip administered as single dose on 1 or 2 days post-tumor implantation; format: functional; conditions: route intraperitoneal; summary of the method: as §4
[15] = test system: Mus musculus; assay: Antitumor activity against mouse advanced Lewis lung carcinoma allografted in BDF1 mouse assessed as complete regression of established tumor at 37 mg/kg, ip administered as single dose on 7th day post-tumor implantation; format: functional, organism-based; design: dose 37 mg/kg; summary of the method: as §1
[16] = Antitumor activity against mouse advanced Lewis lung carcinoma allografted in ip dosed BDF1 mouse assessed as increase in host lifespan administered as single dose on day 6 or 7 post-tumor implantation; format: functional
Summary of the method: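 Advanced Lewis lung model: about 40 mg fragments implanted sc by trocar into BDF1 mice, and mice with tumors of about 400 mg (day 6-7) selected. Tumor weight from calipers, w = ab²/2. Agent given as one ip dose in distilled water or physiological saline. Nontumor-bearing mice received matching doses as toxicity controls.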

[17] = Antitumor activity against mouse advanced Lewis lung carcinoma allografted in BDF1 mouse assessed as increase in host life span at 16 mg/kg, ip administered as single dose on 7th day post-tumor implantation; format: functional; conditions: route intraperitoneal; summary of the method: as §3
[18] = test system: Mus musculus; assay: Antitumor activity against mouse advanced Lewis lung carcinoma allografted in BDF1 mouse assessed as disease cure at 37 mg/kg, ip administered as single dose on 7th day post-tumor implantation measured for 80 days post-drug treatment; format: functional, organism-based; design: dose 37 mg/kg; summary of the method: as §1
[19] = Antitumor activity against mouse early Lewis lung carcinoma allografted in ip dosed BDF1 mouse assessed as disease cure administered as single dose on 1 or 2 days post-tumor implantation measured for 80 days post-drug treatment; format: functional
Summary of the method: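 BDF1 mice implanted sc by trocar with ~40 mg Lewis lung fragments from sterile donor tumors. A single ip dose was given on day 1 or 2 after implant, in water or saline vehicle. Cures were scored in animals observed for at least 80 days after treatment. Drug-toxicity controls were matched non-tumor-bearing mice monitored for body weight and deaths.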

[20] = Antitumor activity against mouse early Lewis lung carcinoma allografted in BDF1 mouse assessed as increase in host life span at 38 mg/kg, ip administered as single dose on 1 or 2 days post-tumor implantation; format: functional; conditions: route intraperitoneal; summary of the method: as §4
[21] = Antitumor activity against mouse early Lewis lung carcinoma allografted in BDF1 mouse assessed as time delay in tumor growth at 57 mg/kg, ip administered as single dose on 1 or 2 days post-tumor implantation; format: functional; conditions: route intraperitoneal; summary of the method: as §2
[22] = Antitumor activity against mouse early Lewis lung carcinoma allografted in BDF1 mouse assessed as time delay in tumor growth at 38 mg/kg, ip administered as single dose on 1 or 2 days post-tumor implantation; format: functional; conditions: route intraperitoneal; summary of the method: as §2
[23] = test system: Mus musculus; assay: Antitumor activity against mouse advanced Lewis lung carcinoma allografted in BDF1 mouse assessed as disease cure at 55 mg/kg, ip administered as single dose on 7th day post-tumor implantation measured for 80 days post-drug treatment; format: functional, organism-based; design: dose 55 mg/kg; summary of the method: as §1
[24] = Antitumor activity against mouse early Lewis lung carcinoma allografted in BDF1 mouse assessed as increase in host life span at 57 mg/kg, ip administered as single dose on 1 or 2 days post-tumor implantation; format: functional; conditions: route intraperitoneal; summary of the method: as §4
[25] = Ratio of ED50 for antitumor activity against mouse L1210 cells allografted in ip dosed mouse to LD10 for mouse
[26] = Antitumor activity against mouse advanced Lewis lung carcinoma allografted in BDF1 mouse assessed as increase in host life span at 55 mg/kg, ip administered as single dose on 7th day post-tumor implantation; format: functional; conditions: route intraperitoneal; summary of the method: as §3
[27] = test system: Mus musculus; assay: Antitumor activity against mouse advanced Lewis lung carcinoma allografted in BDF1 mouse assessed as complete regression of established tumor at 55 mg/kg, ip administered as single dose on 7th day post-tumor implantation; format: functional, organism-based; design: dose 55 mg/kg; summary of the method: as §1
[28] = Antitumor activity against mouse advanced Lewis lung carcinoma allografted in BDF1 mouse assessed as increase in host life span at 54 mg/kg, ip administered as single dose on 7th day post-tumor implantation; format: functional; conditions: route intraperitoneal; summary of the method: as §3
[29] = Antitumor activity against mouse advanced Lewis lung carcinoma allografted in BDF1 mouse assessed as increase in host life span at 36 mg/kg, ip administered as single dose on 7th day post-tumor implantation; format: functional; conditions: route intraperitoneal; summary of the method: as §3
[30] = test system: Mus musculus; assay: Antitumor activity against mouse advanced Lewis lung carcinoma allografted in BDF1 mouse assessed as disease cure at 36 mg/kg, ip administered as single dose on 7th day post-tumor implantation measured for 80 days post-drug treatment; format: functional, organism-based; design: dose 36 mg/kg; summary of the method: as §1
[31] = test system: Mus musculus; assay: Antitumor activity against mouse advanced Lewis lung carcinoma allografted in BDF1 mouse assessed as disease cure at 54 mg/kg, ip administered as single dose on 7th day post-tumor implantation measured for 80 days post-drug treatment; format: functional, organism-based; design: dose 54 mg/kg; summary of the method: as §1

## CO[C@H]1CC[C@H](NC(=O)N(CCCl)N=O)CC1
[1]
  Activity: inactive
[2]
  Time: 9.5 days
[3]
  Time: 2 days
[4]
  ILS at 37 mg/kg: 29%
[5]
  ILS at 25 mg/kg: 29%
[6]
  Activity: inactive
[7]
  Time: 0 days
[8]
  inhibition: inactive
[9]
  inhibition: inactive
[10]
  inhibition: inactive
[11]
  ILS at 40 mg/kg: 0%
[12]
  ILS at 26 mg/kg: 18%
[13]
  Activity: inactive
[14]
  ILS at 60 mg/kg: 18%
[15]
  inhibition: inactive
[16]
  ILS: >25%
[17]
  ILS at 16 mg/kg: 20%
[18]
  Activity: inactive

## O=NN(CCCl)C(=O)N[C@H]1CCCC[C@@H]1Cl (relative stereo)
[1]
  Activity: inactive
[19]
  Activity: 10%
[20]
  ILS at 38 mg/kg: 43%
[21]
  Time: 2.5 days
[22]
  Time: 3.3 days
[23]
  Activity: inactive
[24]
  ILS at 57 mg/kg: 38%
[25]
  Ratio: 0.6
[9]
  inhibition: inactive
[26]
  ILS at 55 mg/kg: 18%
[27]
  inhibition: inactive
[16]
  ILS: >25%

## COC(=O)[C@H]1CC[C@@H](NC(=O)N(CCCl)N=O)CC1
[1]
  Activity: inactive
[28]
  ILS at 54 mg/kg: 100%
[29]
  ILS at 36 mg/kg: 120%
[30]
  Activity: inactive
[9]
  inhibition: Active
[31]
  Activity: inactive
